The source made the active and inactive calls. The rule behind the calls is not given here.
Columns and labels:
[1] = test system: H9c2; experiment: Anti-ischemic activity against ischemia/reperfusion-induced rat H9c2 cell death assessed as cell viability at 10 uM (Rbv = 63 +/- 2%); assay type: functional; details: read-out: Activity
[2] = test system: H9c2; experiment: Anti-ischemic activity against ischemia/reperfusion-induced rat H9c2 cell death assessed as cell viability at 10 uM in presence of mito-KATP channel blocker 5-hydroxydecanoic acid; assay type: functional, cell-based
[3] = test system: Rattus norvegicus; experiment: Anti-ischemic activity against Langendorff perfused Wistar rat heart assessed as recovery of post-ischemic inotropic functionality measured during whole reperfusion period at 40 mg/kg, ip relative to control; assay type: functional, organism-based; set-up: dose 40 mg/kg; details: Wister
In short: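 Rats pre-treated with test agent 40 mg/kg before heart isolation. Langendorff-perfused hearts underwent ischemia then reperfusion. Rate-pressure product (RPP) was recorded over the reperfusion period and expressed as % of pre-ischemic RPP.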

[4] = test system: Rattus norvegicus; experiment: Anti-ischemic activity against in Langendorff perfused Wistar rat heart assessed as reduction in ischemia-induced left ventricular tissue injury at 40 mg/kg, ip by morphological analysis; assay type: functional, organism-based; set-up: dose 40 mg/kg; details: Wister
In short: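 Hearts came from rats pre-treated at 40 mg/kg and underwent ischemia/reperfusion in Langendorff perfusion. Left ventricles were analysed morphologically for injured tissue. Infarct size was expressed as % of left ventricular area (Ai/ALV%).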

[5] = test system: H9c2; experiment: Anti-ischemic activity against ischemia/reperfusion-induced rat H9c2 cell death assessed as cell viability at 100 uM in presence of mito-KATP channel blocker 5-hydroxydecanoic acid; assay type: functional, cell-based
[6] = test system: H9c2; experiment: Anti-ischemic activity against ischemia/reperfusion-induced rat H9c2 cell death assessed as cell viability at 100 uM (Rbv = 63 +/- 2%); assay type: functional; details: read-out: Activity

CC(=O)Nc1ccc(CN2CC3(CC(C)(C)Oc4ccc(Br)cc43)OC2=O)cc1 (racemic)
viability at 10 µM [1]: 81%

CC1(C)CC2(CN(Cc3ccc(NS(C)(=O)=O)cc3)C(=O)O2)c2ccccc2O1 (racemic)
viability at 10 µM [1]: 84%

CC(=O)Nc1ccc(CN2CC3(CC(C)(C)Oc4ccccc43)OC2=O)cc1 (racemic)
viability at 10 µM [1]: 92%
Activity [2]: inactive
Activity [3]: Active
Activity [4]: Active

CC1(C)CC2(OC(=O)N(Cc3ccc(NS(C)(=O)=O)cc3)C2=N)c2cc(Br)ccc2O1 (racemic)
viability at 10 µM [1]: 78%

CC(=O)Nc1ccc(CN2C(=N)C3(CC(C)(C)Oc4ccc(Br)cc43)OC2=O)cc1 (racemic)
viability at 10 µM [1]: 76%

CC(=O)Nc1ccc(CN2CC3(CC(C)(C)Oc4ccccc43)OCC2=O)cc1 (stereo not given)
viability at 10 µM [1]: 99%
Activity [2]: inactive
Activity [3]: Active
Activity [4]: Active

CC1=Nc2ccc(Cl)cc2S(=O)(=O)N1 [DIAZOXIDE]
Activity [5]: inactive
viability at 100 µM [6]: 103%

CC(=O)Nc1ccc(CN2C(=N)C3(CC(C)(C)Oc4ccccc43)OC2=O)cc1 (racemic)
viability at 10 µM [1]: 68%
